Published values of several laboratories.
Protocols differ between the studies behind these lines.
Target: cAMP-dependent protein kinase catalytic subunit alpha (PRKACA, Homo sapiens, UniProt P17612)

C#Cc1n[nH]c2c(-c3cn([C@@H](C)c4ccccc4)c(=O)[nH]c3=O)cc(F)cc12
inhibition (enzyme activity, inhibitor; 0.1 µM): 0%

COc1ncccc1-c1cnn2ccc(N3CCN(C(=O)OC(C)C)CC3)nc12
remaining binding (binding, competition with immobilised ligand; 1 µM): 66%

Cn1cncc1[C@@](O)(COc1ccc(C#N)cc1-c1ccc(OC(F)(F)F)cc1)c1ccc(C#N)cc1
remaining binding (cell-free assay, competition with immobilised ligand; 1 µM): 94%

Cn1cc(-c2cc(F)cc(N3CCn4c(cc5c4CCCC5)C3=O)c2CO)cc(Nc2ccc(N3CCN(C4COC4)CC3)cn2)c1=O
inhibition (enzyme activity, inhibitor; 0.1 µM): 6%

Cc1nn(C)cc1-c1nc2c(N3CCN(Cc4ccc(Cl)cc4)CC3)c(Cl)cnc2[nH]1
remaining binding (binding, competition with immobilised ligand; 1 µM): 57%

Cn1cc(-c2cccc(N3CCc4c(sc5c4CC(C)(C)C5)C3=O)c2CO)cc(Nc2ccncn2)c1=O
inhibition (enzyme activity, inhibitor; 1 µM): -3%

Nc1ncc(-c2nc(N3CCOCC3)nc(N3CCOCC3)n2)c(C(F)F)n1
remaining binding (binding, competition with immobilised ligand; 10 µM): 85%

O=c1[nH]c2ccccc2n1C1CCN(Cc2ccc(-c3[nH]c4cc5ncnc5cc4nc3-c3ccccc3)cc2)CC1
remaining signal (cell-free assay; 0.5 µM): 106%

C#Cc1n[nH]c2c(-c3cn(C(C)c4ccccn4)c(=O)[nH]c3=O)cc(F)cc12 (stereo not shown)
inhibition (enzyme activity, inhibitor; 1 µM): 15.6%

Nc1ncnc2c1ncn2[C@@H]1O[C@H](COP(=O)(O)OP(=O)(O)OP(=O)(O)O)[C@@H](O)[C@H]1O
Km (enzyme activity, substrate; pH 7.4): 16.9 µM
